From ChEMBL document CHEMBL2046356, “Synthesis and evaluation of a set of para-substituted 4-phenylpiperidines and 4-phenylpiperazines as monoamine oxidase (MAO) inhibitors” (J Med Chem, 2012) come the findings set out here.

pKi: −log10 of the molar value. Active and inactive are the calls of the source. No cut-off for these calls is given here.

The subject of experiment [1] is Rattus norvegicus. Briefly: Increase in 3-MT level in Sprague-Dawley rat striatum at 100 umol/kg, sc measured after 1 hr compound administration. The experiment is classed as functional. The essentials:
(§1)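 Compounds were given to freely moving rats. Brain tissue was taken post-mortem, and striatal levels of each monoamine and its metabolites were quantified.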

Experiment [2] addresses T1, Amine oxidase [flavin-containing] A (Rattus norvegicus, UniProt P21396).
T1 sequence (P21396 whole entry): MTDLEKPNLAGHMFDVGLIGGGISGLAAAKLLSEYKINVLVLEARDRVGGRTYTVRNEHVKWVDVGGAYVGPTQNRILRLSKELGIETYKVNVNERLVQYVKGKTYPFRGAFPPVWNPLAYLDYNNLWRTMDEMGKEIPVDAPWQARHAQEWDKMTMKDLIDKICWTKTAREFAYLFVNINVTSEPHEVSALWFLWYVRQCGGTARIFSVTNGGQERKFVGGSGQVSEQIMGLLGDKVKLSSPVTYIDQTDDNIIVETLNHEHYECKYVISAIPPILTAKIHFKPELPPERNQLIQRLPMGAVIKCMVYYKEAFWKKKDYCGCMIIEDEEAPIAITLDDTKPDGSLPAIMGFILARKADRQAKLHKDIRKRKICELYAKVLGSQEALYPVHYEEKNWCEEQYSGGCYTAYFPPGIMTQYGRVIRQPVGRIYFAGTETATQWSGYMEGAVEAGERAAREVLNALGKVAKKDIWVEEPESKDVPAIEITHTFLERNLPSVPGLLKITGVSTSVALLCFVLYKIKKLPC
Briefly: Displacement of [3H]-Ro 41-1049 from MAO-A receptor in rat cerebral cortex. The experiment is classed as tissue-based. A general note: Displacement assays read how much labelled ligand stays bound in the presence of the test substance.

Experiment [3] deals with T2, Amine oxidase [flavin-containing] B (Rattus norvegicus, UniProt P19643).
T2 sequence (P19643 whole entry): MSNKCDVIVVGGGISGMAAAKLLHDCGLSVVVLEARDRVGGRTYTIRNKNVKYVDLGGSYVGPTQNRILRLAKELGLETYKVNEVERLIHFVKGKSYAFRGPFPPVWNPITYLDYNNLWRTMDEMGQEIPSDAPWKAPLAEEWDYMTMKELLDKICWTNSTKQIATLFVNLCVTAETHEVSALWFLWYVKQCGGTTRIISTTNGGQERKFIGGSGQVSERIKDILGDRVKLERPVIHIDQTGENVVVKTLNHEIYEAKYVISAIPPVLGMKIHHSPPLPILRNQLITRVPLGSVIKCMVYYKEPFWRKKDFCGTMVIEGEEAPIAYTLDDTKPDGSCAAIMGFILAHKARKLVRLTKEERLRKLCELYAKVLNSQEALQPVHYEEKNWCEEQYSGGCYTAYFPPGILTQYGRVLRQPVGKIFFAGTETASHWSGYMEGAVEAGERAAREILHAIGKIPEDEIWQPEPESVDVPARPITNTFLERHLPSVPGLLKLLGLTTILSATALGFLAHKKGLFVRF
Briefly: Displacement of [3H]-Ro 16-6491 from MAO-B receptor in rat cerebral cortex. The experiment is classed as tissue-based.

Experiment [4] concerns Rattus norvegicus. Briefly: Decrease in DOPAC level in Sprague-Dawley rat striatum at 100 umol/kg, sc measured after 1 hr compound administration. The experiment is classed as functional. Details: scale not given: the % may be the effect or the level left. The essentials: as §1
The test system of experiment [5] is Rattus norvegicus. Briefly: Increase in 3-MT level in Sprague-Dawley rat striatum at 37 umol/kg, sc measured after 1 hr compound administration. The experiment is classed as functional. Summed up: (§2)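 Unrestrained rats were dosed, and post-mortem striatal brain tissue was then analysed. Each monoamine and its metabolites (DOPAC, 3-MT) were quantified in the tissue.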

The test system of experiment [6] is Rattus norvegicus. Briefly: Decrease in DOPAC level in Sprague-Dawley rat striatum at 37 umol/kg, sc measured after 1 hr compound administration. The experiment is classed as functional. More on the design: scale not given: the % may be the effect or the level left. The essentials:
as §2

The test system of experiment [7] is Rattus norvegicus. Briefly: Increase in 3-MT level in Sprague-Dawley rat striatum at 53 umol/kg, sc measured after 1 hr compound administration. The experiment is classed as functional. Summed up:
as §1

Experiment [8] concerns Rattus norvegicus. Briefly: Decrease in DOPAC level in Sprague-Dawley rat striatum at 5.3 umol/kg, sc measured after 1 hr compound administration. More on the design: scale not given: the % may be the effect or the level left. The experiment is classed as functional. Summed up: as §1
For experiment [9], the system named is Rattus norvegicus. Briefly: Increase in 3-MT level in Sprague-Dawley rat striatum at 5.3 umol/kg, sc measured after 1 hr compound administration. The experiment is classed as functional. The essentials:
as §1

Experiment [10] relates to Rattus norvegicus. Briefly: Decrease in DOPAC level in Sprague-Dawley rat striatum at 53 umol/kg, sc measured after 1 hr compound administration. The experiment is classed as functional. More on the design: scale not given: the % may be the effect or the level left. The essentials: as §1
In experiment [11] the test system is Rattus norvegicus. Briefly: Decrease in homovanillic acid level in Sprague-Dawley rat brain at 50 umol/kg, sc measured by microdialysis. The experiment is classed as functional, organism-based.
In experiment [12] the test system is Rattus norvegicus. Briefly: Increase in 3-MT level in Sprague-Dawley rat brain at 50 umol/kg, sc measured by microdialysis. The experiment is classed as functional, organism-based.
For experiment [13], the system named is Rattus norvegicus. Briefly: Decrease in DOPAC level in Sprague-Dawley rat brain at 50 umol/kg, sc measured by microdialysis. The experiment is classed as functional, organism-based.

As a reminder, the pKi is the Ki on a negative log10 scale, so that one unit is a factor of ten.

`CCCN1CCC(c2ccc(Cl)cc2)CC1`: the Activity in the experiment with Rattus norvegicus [1] is 130%; in the experiment with Rattus norvegicus [4] it was 68%. Besides, the pKi is 5.82 in [2] and 4.42 in experiment [3].

On to `CCCN1CCN(c2ccc(OC)cc2)CC1`, for which the figures for the Activity in the experiment on Rattus norvegicus [1] and with Rattus norvegicus [4] were 135% and 71%, respectively. For the same molecule, the pKi was 5.85 in experiment [2] and 3.23 in [3].

Turning to `CCCN1CCC(c2ccccc2)CC1`, the Activity was 100% in the experiment on Rattus norvegicus [1] and 130% in the experiment on Rattus norvegicus [4]. The pKi in [2] is 5.01.

For `CCCN1CCN(c2ccccc2)CC1`, the results for the Activity with Rattus norvegicus [1] and with Rattus norvegicus [4] were 100% and 180%, respectively. The negative-log Ki (pKi) in [2] is 4.33.

For the molecule `CCCN1CCC(c2ccc(N3CCOCC3)cc2)CC1`, the Activity in the experiment with Rattus norvegicus [1] was found to be 160%; with Rattus norvegicus [4], 38%. In addition, the results for the pKi in experiment [2] and in experiment [3] were 5.92 and 4.89, respectively.

Turning to `CCCN1CCC(c2ccc(S(C)(=O)=O)cc2)CC1`, the Activity with Rattus norvegicus [1] and in the experiment with Rattus norvegicus [4] was 100% in each case. Besides, the pKi in experiment [2] and in [3] was 3.23 each time.

For the molecule `CCCN1CCC(c2ccc(C#N)cc2)CC1`, the Activity was 115% in the experiment with Rattus norvegicus [1] and 105% in the experiment with Rattus norvegicus [4]. In addition, the values for the pKi in experiment [2] and in experiment [3] were 4.03 and 3.23, respectively.

For `CCCN1CCC(c2ccc(OC)cc2)CC1`, the Activity is 260% in the experiment with Rattus norvegicus [1] and 22% in the experiment on Rattus norvegicus [4]. The values for the pKi in [2] and in experiment [3] were 6.62 and 3.66, respectively.

Take `O=C(NCCN1CCOCC1)c1ccc(Cl)cc1` [MOCLOBEMIDE]: the Activity in the experiment on Rattus norvegicus [5] is 400%; in the experiment with Rattus norvegicus [6] it was 18%. For the same molecule, the pKi in experiment [3] was below 4.00.

`C#CCN(C)[C@H](C)Cc1ccccc1` [SELEGILINE]: the Activity with Rattus norvegicus [7] is reported as 145%; in the experiment with Rattus norvegicus [8] it was 83%; with Rattus norvegicus [9], 110%; in the experiment on Rattus norvegicus [10] it was 37%.

Take `CCCN1CCN(c2ccc(OS(=O)(=O)C(F)(F)F)cc2)CC1`: the Activity in the experiment on Rattus norvegicus [1] is listed as 120%; in the experiment on Rattus norvegicus [4], 121%. The values for the pKi in experiment [2] and in [3] were 4.77 and 7.48, respectively.

`CCCCOc1ccc(C2CCN(CCC)CC2)cc1`: the outcome in the experiment on Rattus norvegicus [11], in the experiment with Rattus norvegicus [12] and in the experiment on Rattus norvegicus [13] was Active. The Activity in the experiment with Rattus norvegicus [1] came to 150%; in the experiment on Rattus norvegicus [4] it was 40%. For the same molecule, the negative logarithm of the Ki (pKi) in [2] was 6.43; in experiment [3], 5.80.

Regarding `CCCN1CCC(c2ccc(C(F)(F)F)cc2)CC1`, the values for the Activity in the experiment with Rattus norvegicus [1] and in the experiment with Rattus norvegicus [4] were 100% and 86%, respectively. The negative-log Ki (pKi) in experiment [2] was 5.16; in experiment [3], 4.89.
